The text below walks through data of the RNAGym collection of RNA variant scans (doi:10.1002/anie.201605470).

Sequences and labels used below:
B1: Osa-1-4 twister ribozyme (parent)
chain: CCGCCUAACACUGCCAAUGCCGGUCCCAAGCCCGGAUAAAAGUGGAGGGGGCGG

Variants of B1 are the subject of this data set. Put plainly: self-cleavage, relative activity (ratio to wild type); higher = more cleavage; co-transcriptional. Summed up:
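For each read, cleavage status was taken from whether upstream sequence was present. The reads came from an Oryza sativa twister ribozyme of 54 nucleotides, whose DNA template was synthesised with 97 % wild-type base and 1 % of each other base at the 48 positions downstream of the cleavage site. The template was transcribed in vitro at 37 °C for 2 h with co-transcriptional self-cleavage, and the RNA was reverse-transcribed using a template-switching oligonucleotide, PCR-amplified and deep-sequenced. Relative activity is the fraction cleaved normalised to wild type.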
As for CCGCCUGACACUGCCAAUGCCGGUCCCAAGCCCGGAUAAAUGUGGAGGGGGCGG, the self-cleavage was determined as 0.31.

Regarding CCGCCUUACACUGCCAAUGCCGGUCCCAAGCCCGGAUAAAUGUGGAGGGGGCGG, the self-cleavage came out at 0.11.

In the case of CCGCCUAACACUGCCAAUGCCGGUCCCAAGCCCGGAUAAAUGUCGAGGGGGCGG, the self-cleavage turned out to be 0.98.

For CCGCCUAACACUGCCAAUGCCGGUCCCAAGCCCGGAUAAAUGUUGAGGGGGCGG, the self-cleavage worked out at 0.87.

Consider CCGCCUAACACUGCCAAUGCCGGUCCCAAGCCCGGAUAAAUGUAGAGGGGGCGG, for which the self-cleavage amounted to 0.88.

For the variant CCGCCUAACACUGCCAAUGCCGGUCCCAAGCCCGGAUAAAUGUGGAGGUGGCGG, the self-cleavage was found to be 0.13.

Take CCGCCUAACACUGCCAAUGCCGGUCCCAAGCCCGGAUAAAUGUGGAGGCGGCGG: the self-cleavage came to 0.07.

On to CCGCCUAACACUGCCAAUGCCGGUCCCAAGCCCGGAUAAAUGUGGAGGAGGCGG, for which the self-cleavage worked out at 0.14.

With CCGCCUAACACUGCCAAUGCCGGUCUCAAGCCCGGAUAAAUGUGGAGGGGGCGG, the self-cleavage was 0.93.

For CCGCCUAACACUGCCAAUGCCGGUCACAAGCCCGGAUAAAUGUGGAGGGGGCGG, the self-cleavage worked out at 0.06.

As for CCGCCUAACACUGCCAAUGCCGGUCGCAAGCCCGGAUAAAUGUGGAGGGGGCGG, the self-cleavage amounted to 0.11.

CCGCCUAACACUGCCAAUGCGGGUCCCAAGCCCGGAUAAAUGUGGAGGGGGCGG: the self-cleavage amounted to 0.1.

In the case of CCGCCUAACACUGCCAAUGCUGGUCCCAAGCCCGGAUAAAUGUGGAGGGGGCGG, the self-cleavage was found to be 1.

Consider CCGCCUAACACUGCCAAUGCAGGUCCCAAGCCCGGAUAAAUGUGGAGGGGGCGG, for which the self-cleavage was found to be 0.87.

In the case of CCGCCUAACACUGUCAAUGCCGGUCCCAAGCCCGGAUAAAUGUGGAGGGGGCGG, the self-cleavage worked out at 0.7.

With CCGCCUAACACUGACAAUGCCGGUCCCAAGCCCGGAUAAAUGUGGAGGGGGCGG, the self-cleavage amounted to 0.13.

With CCGCCUAACACUGGCAAUGCCGGUCCCAAGCCCGGAUAAAUGUGGAGGGGGCGG, the self-cleavage was 0.3.

With CCGCCUAACACUGCGAAUGCCGGUCCCAAGCCCGGAUAAAUGUGGAGGGGGCGG, the self-cleavage was determined as 0.64.

Regarding CCGCCUAACACUGCAAAUGCCGGUCCCAAGCCCGGAUAAAUGUGGAGGGGGCGG, the self-cleavage came out at 0.26.

CCGCCUAACACUGCUAAUGCCGGUCCCAAGCCCGGAUAAAUGUGGAGGGGGCGG: the self-cleavage worked out at 0.56.

CCGCCUAACACUGCCAAUGCCGGUCCCAAGCCCGCAUAAAUGUGGAGGGGGCGG: the self-cleavage is 0.77.

CCGCCUAACACUGCCAAUGCCGGUCCCAAGCCCGUAUAAAUGUGGAGGGGGCGG: the self-cleavage worked out at 0.87.

Regarding CCGCCUAACACUGCCAAUGCCGGUCCCAAGCCCGAAUAAAUGUGGAGGGGGCGG, the self-cleavage worked out at 0.83.

Turning to CCGCCUAACACUGCCAAUGUCGGUCCCAAGCCCGGAUAAAUGUGGAGGGGGCGG, the self-cleavage turned out to be 0.95.

On to CCGCCUAACACUGCCAAUGGCGGUCCCAAGCCCGGAUAAAUGUGGAGGGGGCGG, for which the self-cleavage was found to be 0.19.

As for CCGCCUAACACUGCCAAUGACGGUCCCAAGCCCGGAUAAAUGUGGAGGGGGCGG, the self-cleavage turned out to be 0.85.

For CCGCCUAACACUGCCAAUGCCGGUCCCAAACCCGGAUAAAUGUGGAGGGGGCGG, the self-cleavage worked out at 0.06.

Regarding CCGCCUAACACUGCCAAUGCCGGUCCCAACCCCGGAUAAAUGUGGAGGGGGCGG, the self-cleavage turned out to be 0.04.

CCGCCUAACACUGCCAAUGCCGGUCCCAAUCCCGGAUAAAUGUGGAGGGGGCGG: the self-cleavage turned out to be 0.04.

Regarding CCGCCUAACACUGCCAAUGCCUGUCCCAAGCCCGGAUAAAUGUGGAGGGGGCGG, the self-cleavage stood at 0.85.

On to CCGCCUAACACUGCCAAUGCCAGUCCCAAGCCCGGAUAAAUGUGGAGGGGGCGG, for which the self-cleavage stood at 1.

Consider CCGCCUAACACUGCCAAUGCCCGUCCCAAGCCCGGAUAAAUGUGGAGGGGGCGG, for which the self-cleavage amounted to 0.1.

Take CCGCCUAACACUGCCAAUGCCGGUCCCAAGCCCGGAUAAAUGUGUAGGGGGCGG: the self-cleavage turned out to be 0.12.

Consider CCGCCUAACACUGCCAAUGCCGGUCCCAAGCCCGGAUAAAUGUGAAGGGGGCGG, for which the self-cleavage was 0.25.

In the case of CCGCCUAACACUGCCAAUGCCGGUCCCAAGCCCGGAUAAAUGUGCAGGGGGCGG, the self-cleavage was found to be 0.06.

In the case of CCGCCUAACACUGCCAAUACCGGUCCCAAGCCCGGAUAAAUGUGGAGGGGGCGG, the self-cleavage was 0.94.

Turning to CCGCCUAACACUGCCAAUCCCGGUCCCAAGCCCGGAUAAAUGUGGAGGGGGCGG, the self-cleavage amounted to 0.24.

CCGCCUAACACUGCCAAUUCCGGUCCCAAGCCCGGAUAAAUGUGGAGGGGGCGG: the self-cleavage is 0.35.

Take CCGCCUAACACUGCCAAUGCCGGUCCCAAGCCCGGAUAAAUGUGGCGGGGGCGG: the self-cleavage was 0.06.

On to CCGCCUAACACUGCCAAUGCCGGUCCCAAGCCCGGAUAAAUGUGGGGGGGGCGG, for which the self-cleavage is 0.07.

On to CCGCCUAACACUGCCAAUGCCGGUCCCAAGCCCGGAUAAAUGUGGUGGGGGCGG, for which the self-cleavage was 0.09.

On to CCGCCUAACACUGCCAAUGCCGGUCCGAAGCCCGGAUAAAUGUGGAGGGGGCGG, for which the self-cleavage worked out at 0.08.

Take CCGCCUAACACUGCCAAUGCCGGUCCAAAGCCCGGAUAAAUGUGGAGGGGGCGG: the self-cleavage amounted to 0.18.

Take CCGCCUAACACUGCCAAUGCCGGUCCUAAGCCCGGAUAAAUGUGGAGGGGGCGG: the self-cleavage was found to be 0.16.

As to CCGCCUAACACUCCCAAUGCCGGUCCCAAGCCCGGAUAAAUGUGGAGGGGGCGG, the self-cleavage came out at 0.03.

With CCGCCUAACACUACCAAUGCCGGUCCCAAGCCCGGAUAAAUGUGGAGGGGGCGG, the self-cleavage is 0.14.

Turning to CCGCCUAACACUUCCAAUGCCGGUCCCAAGCCCGGAUAAAUGUGGAGGGGGCGG, the self-cleavage stood at 0.03.

Regarding CCGCCUAACACUGCCAAUGCCGGUCCCAAGCCUGGAUAAAUGUGGAGGGGGCGG, the self-cleavage came to 0.81.
